The values below come from PubChem BioAssay AID623951 (Broad Institute, 2012).

A value given as a limit tells only on which side of the number the result lay.

For the assay, the target named is PvdQ acyl-homoserine lactone acylase (Pseudomonas aeruginosa LESB58). Description: P. aeruginosa PvdQ acylase inhibitors, dose response, biochemical, fluorescence, plate reader, dry powder samples (AID 623951). As to conditions: purified PvdQ, 4-MU laurate hydrolysis. In a few lines: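 System: purified P. aeruginosa PvdQ; probe or stimulus: 0.8 mM 4-MU laurate; schedule: 30 min enzyme–compound pre-incubation, 60 min reaction, room temperature; signal: 4-methylumbelliferone fluorescence, excitation 303–367 nm, emission 440–460 nm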
As usually defined, the AC50 is the concentration giving half of the maximal activity seen. Consider `CCCCC(C#N)c1ccccc1OC(F)(F)F` (stereo unspecified), for which the AC50 is 1300 nM. `CCCCC(C#N)c1ccc(F)cc1` (stereo unspecified): the AC50 was 20.2 nM.

As to `CCCCC(C#N)c1ccc(C(F)(F)F)cc1` (stereo unspecified), the AC50 is 182 nM. As for `N#CC(c1ccc(C(F)(F)F)cc1)c1cccc(Cl)n1` (stereo unspecified), the half-maximal activity concentration (AC50) is 287 nM. For the compound `Cc1ccc(C(C#N)c2ccc(Cl)cc2)nc1` (stereo unspecified), the AC50 was 271 nM.

For `N#CC(c1ccc(C(F)(F)F)c(Cl)n1)c1ccc(Cl)cc1Cl` (stereo unspecified), the AC50 is 831 nM. To `N#CC(c1ccc(Cl)cc1)c1ccc(C(F)(F)F)cn1` (stereo unspecified) belongs 546 nM; to `COc1cccc(C(C#N)c2ccc(F)cc2)n1` (stereo unspecified), 240 nM.

With `Cc1ccc(C(C#N)c2ccc(Cl)cc2)nc1C#N` (stereo unspecified), the AC50 was 221 nM. For the compound `N#CC(c1ccc(C(F)(F)F)c(Cl)n1)c1ccc(Cl)cc1F` (stereo unspecified), the AC50 is 802 nM. For `N#CC(c1cccc(C(F)(F)F)n1)c1ccc(Cl)cc1F` (stereo unspecified), the AC50 is < 3 nM. Take `N#CC(c1cccc(Cl)n1)c1ccccc1OC(F)(F)F` (stereo unspecified): the AC50 was 936 nM. Then `N#CC(c1ccc(F)cc1)c1ccc(C(F)(F)F)c(Cl)n1` (stereo unspecified), with 398 nM. Then `N#CC(c1ccc(Cl)cc1Cl)c1ncccc1Cl` (stereo unspecified), with 279 nM; and `CC(C)CC(C#N)c1ccc(Cl)cc1` (stereo unspecified), with 121 nM; and `N#CC(CC1CC1)c1ccc(Cl)cc1` (stereo unspecified), with 258 nM. As to `N#Cc1cccc(C(C#N)c2ccc(Cl)cc2F)n1` (stereo unspecified), the AC50 was 140 nM. In the case of `Cc1ccc(C(C#N)c2ccccc2OC(F)(F)F)nc1C#N` (stereo unspecified), the AC50 was 467 nM.

On to `N#CC(c1ccc(Cl)cc1)c1ccc(C(F)(F)F)c(Cl)n1` (stereo unspecified), for which the AC50 is 414 nM. To `CCCC(C#N)c1ccc(Cl)cc1` (stereo unspecified) belongs 99.4 nM. Then `N#CC(c1cccc(Cl)n1)c1ccc(Cl)cc1F` (stereo unspecified), with 77 nM. Then `N#CC(c1ccc(Cl)cc1)c1ccc(Cl)cn1` (stereo unspecified), with 62.8 nM. Consider `Cc1cccc(C(C#N)c2ccc(Cl)cc2)n1` (stereo unspecified), for which the AC50 was 138 nM. Then `N#Cc1ccc(C(C#N)c2ccc(Cl)cc2)nc1` (stereo unspecified), with 2660 nM; and `N#CC(c1cccc(C(F)(F)F)n1)c1ccccc1OC(F)(F)F` (stereo unspecified), with 1530 nM; and `CCCCC(C#N)c1ccc(Cl)cc1Cl` (stereo unspecified), with 75.6 nM. For the compound `CCCCC(C#N)c1ccc(Cl)cc1F` (stereo unspecified), the AC50 is 457 nM.

On to `N#Cc1cccc(C(C#N)c2ccccc2OC(F)(F)F)n1` (stereo unspecified), for which the AC50 is 1340 nM. To `N#CC(c1ccc(Cl)cc1)c1ncccc1Cl` (stereo unspecified) belongs 5.76 nM; to `N#Cc1cccc(C(C#N)c2ccc(Cl)cc2Cl)n1` (stereo unspecified), 380 nM. In the case of `N#CC(c1cccc(Cl)n1)c1ccc(Cl)cc1Cl` (stereo unspecified), the AC50 is 203 nM. Turning to `CC(C#N)(c1ccc(Cl)cc1)c1ccc(C(F)(F)F)cn1` (stereo unspecified), the AC50 is 5630 nM. To `N#CC(c1ccc(C(F)(F)F)cc1)c1cccc(C(F)(F)F)n1` (stereo unspecified) belongs 43.4 nM.

Consider `N#CC(c1ccc(Cl)cc1)c1cccc(C(F)(F)F)n1` (stereo unspecified), for which the AC50 is 11.1 nM. In the case of `Cc1ccc(C(C#N)c2ccc(F)cc2)nc1C#N` (stereo unspecified), the AC50 is 142 nM. To `N#Cc1ccc(C(C#N)c2ccc(Cl)cc2Cl)nc1` (stereo unspecified) belongs 2700 nM; to `CCCCC(C#N)c1ccc(Cl)cc1` (stereo unspecified), 118 nM; to `N#Cc1cccc(C(C#N)c2ccc(Cl)cc2)n1` (stereo unspecified), 138 nM. To `N#CC(c1ccc(C(F)(F)F)cc1)c1ccc(C(F)(F)F)c(Cl)n1` (stereo unspecified) belongs 1390 nM.

Take `N#CC(c1ccc(F)cc1)c1cccc(C(F)(F)F)n1` (stereo unspecified): the AC50 is 11.7 nM. Then `N#CC(c1ccc(C(F)(F)F)c(Cl)n1)c1ccccc1OC(F)(F)F` (stereo unspecified), with 433 nM.
